In test [1] the target is T1, Cannabinoid receptor 1 (Homo sapiens, UniProt P21554). Put plainly: Binding affinity to CB1 receptor. Put shortly: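 Membranes from HEK-293 cells expressing human CB1. […] incubated with tritiated agonist radioligand (7.2 nM) or [3H]SR141716 (20 nM) in 50 mM Tris-HCl, 1 mM EDTA, 3 mM MgCl2, 5 mg/mL BSA, pH 7.4, for 1 h at 30 °C. Nonspecific binding taken with 10 µM unlabeled ligand. Filtration, then scintillation counting. Duplicates, 3-6 independent experiments.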

Test [2] addresses T2, Cannabinoid receptor 2 (Homo sapiens, UniProt P34972). Put plainly: Binding affinity to CB2 receptor. The procedure, abridged:
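Human CB2 expressed in CHO-K1 cell membranes, […]. Displacement of tritiated agonist radioligand (ca. 130 Ci/mmol, 7.2 nM) in Tris-HCl/EDTA/MgCl2/BSA buffer at pH 7.4, 1 h at 30 °C. Nonspecific binding with 10 µM unlabeled agonist. Glass-fiber filtration, then liquid scintillation counting. Duplicates, 3-6 independent experiments.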

Test [3] has as its target T1, Cannabinoid receptor 1. The test is described as follows: biochemical. In kind it is cell-based, HEK293.
Test [4] deals with T1, Cannabinoid receptor 1. The test is described as follows: biochemical. Format: cell-based, CHO-K1.
Test [5] concerns the target T2, Cannabinoid receptor 2. Put plainly: Displacement of [3H]CP-55940 from human CB2 receptor expressed in CHO-K1 cells. Format: cell-based. The procedure, abridged:
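Human CB2 expressed in CHO-K1 cell membranes, […]. Nonspecific binding with 10 µM unlabeled agonist. Glass-fiber filtration, then liquid scintillation counting. Duplicates, 3-6 independent experiments.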
(Loss of bound radioactivity is the signal in a displacement assay; it reports binding, not function.)

The species entered for the next test is Homo sapiens. The test is described as follows: Selectivity for human CB2 receptor over human CB1 receptor.

T1 sequence (P21554 whole entry): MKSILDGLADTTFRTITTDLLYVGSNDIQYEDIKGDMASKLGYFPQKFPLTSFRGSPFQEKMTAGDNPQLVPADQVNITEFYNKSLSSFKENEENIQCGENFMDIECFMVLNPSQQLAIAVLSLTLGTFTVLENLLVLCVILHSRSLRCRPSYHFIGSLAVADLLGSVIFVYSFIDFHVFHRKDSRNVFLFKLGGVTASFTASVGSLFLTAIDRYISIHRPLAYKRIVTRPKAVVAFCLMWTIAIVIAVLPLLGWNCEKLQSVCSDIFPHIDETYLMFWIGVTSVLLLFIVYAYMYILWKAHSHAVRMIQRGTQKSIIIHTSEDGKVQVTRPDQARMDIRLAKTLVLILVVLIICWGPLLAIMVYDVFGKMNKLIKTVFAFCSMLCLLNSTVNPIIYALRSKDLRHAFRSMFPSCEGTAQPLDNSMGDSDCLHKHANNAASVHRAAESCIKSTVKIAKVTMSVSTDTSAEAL
T2 sequence (P34972 whole entry): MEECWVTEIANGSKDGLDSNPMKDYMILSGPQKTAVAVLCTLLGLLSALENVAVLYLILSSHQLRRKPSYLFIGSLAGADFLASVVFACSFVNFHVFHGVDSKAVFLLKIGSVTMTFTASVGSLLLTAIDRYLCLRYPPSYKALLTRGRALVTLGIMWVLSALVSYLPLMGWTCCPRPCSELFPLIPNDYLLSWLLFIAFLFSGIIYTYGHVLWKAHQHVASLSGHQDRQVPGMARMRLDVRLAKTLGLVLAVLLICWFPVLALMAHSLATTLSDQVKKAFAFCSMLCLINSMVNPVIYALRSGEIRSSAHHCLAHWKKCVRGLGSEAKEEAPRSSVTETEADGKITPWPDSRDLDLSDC

On to `O=C(NN1CCCCC1)c1nn(-c2ccc(Cl)cc2Cl)c2c1CCc1cc(Cl)ccc1-2`, for which the values for the inhibition constant (Ki) on Cannabinoid receptor 1 [1] and on Cannabinoid receptor 2 [2] were 15 nM and 230 nM, respectively.

With `O=C(NN1CCCCC1)c1nn(-c2ccc(Cl)cc2Cl)c2c1CCCc1cc(Cl)ccc1-2`, the inhibitory constant (Ki) – broadly, the dissociation constant of the complex between target and ligand, obtained from inhibition or displacement – on Cannabinoid receptor 1 [3] is 18.4 nM; on Cannabinoid receptor 1 [4], 5.55 nM; at Cannabinoid receptor 1 [1], 0.00035 nM; at Cannabinoid receptor 2 [2], 20 nM.

Turning to `Cc1c(C(=O)NN2CCCCC2)nn(-c2ccc(Cl)cc2Cl)c1-c1ccc(Cl)cc1Cl`, the Ki on Cannabinoid receptor 1 [3] worked out at 34.2 nM; on Cannabinoid receptor 1 [4] it was 17.9 nM; on Cannabinoid receptor 2 [5], 1040 nM.

Consider `O=C(NN1CCCCC1)c1nn(-c2ccc(Cl)cc2Cl)c2c1CCCCc1cc(Cl)ccc1-2`, for which the inhibitory constant (Ki) at Cannabinoid receptor 1 [3] is 40.9 nM; on Cannabinoid receptor 1 [4], 14.7 nM; on Cannabinoid receptor 2 [5], 492 nM.

As to `Cc1c(C(=O)NN2CCCCC2)nn2c3ccc(Cl)cc3c3cc(Cl)ccc3c12`, the Ratio in the test filed under Homo sapiens amounted to 80.

Consider `Cc1cc(Cl)cc(C)c1-c1c(C)c(C(=O)NN2CCCCC2)nn1-c1ccc(Cl)cc1Cl`, for which the Ki was determined as 194 nM on Cannabinoid receptor 1 [3], 116 nM on Cannabinoid receptor 1 [4] and 758 nM at Cannabinoid receptor 2 [5].

Consider `Cc1cc(Cl)ccc1-c1c(C)c(C(=O)NN2CCCCC2)nn1-c1ccc(Cl)cc1Cl`, for which the Ki on Cannabinoid receptor 1 [3] was 16.1 nM; at Cannabinoid receptor 1 [4] it was 5.83 nM; at Cannabinoid receptor 2 [5], 1120 nM.

For the compound `Cc1c(C(=O)NN2CCCCC2)nn(-c2c(Cl)cc(Cl)cc2Cl)c1-c1ccc(Cl)cc1Cl`, the Ki at Cannabinoid receptor 1 [3] is 261 nM; on Cannabinoid receptor 1 [4], 148 nM; at Cannabinoid receptor 2 [5], 1110 nM.

In the case of `Cc1cc(Cl)ccc1-c1c(C)c(C(=O)NN2CCCCC2)nn1-c1c(Cl)cc(Cl)cc1Cl`, the Ki was found to be 251 nM at Cannabinoid receptor 1 [3], 152 nM on Cannabinoid receptor 1 [4] and 1780 nM at Cannabinoid receptor 2 [5].
